Screening results deposited in PubChem BioAssay by several laboratories.
T cruzi repl: blocks replication of Trypanosoma cruzi. inhibition, % (concentration not given with the values). 300,000 tested, 1.4% active. AID 1885. T. cruzi beta-gal in NIH3T3, luminescence, 90 h;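 active = mean inhibition across valid replicates above about 55%, limit read from the data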;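 note: signal also drops with host cell toxicity which is not excluded here; 0% = plate median of DMSO wells and 100% = zero luminescence signal; higher percent means less beta-gal luminescence so fewer parasites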
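assay system = mouse NIH/3T3 fibroblasts infected with β-gal-expressing T. cruzi Tulahuen C4 | input = 5,000 NIH/3T3 host cells per well | buffer or medium = DMEM plus 2% FBS | timing = 3 h host attachment, then at least 90 h co-culture | measured by = GalScreen luminescence, 60 min | evaluation = luminescence reflecting intracellular parasite burden, expressed as percent inhibition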
DTT redox prof: compounds producing H2O2 with reducing agent – biochemical, NIH compound library profiling, artefact control for MLSCN library redox annotation, primary screen | AID 878 | 200,000 tested, 0.03% active | DTT-dependent redox cycling H2O2, phenol red/HRP absorbance; 100% = 100 µM peroxide control, 0% = buffer | activation, % at 10 µM;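 active = activation of at least 50% relative to the plate's high and low controls in the primary single-dose screen; inactive = activation below 50%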;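 note: compound incubated with DTT at 0.8 mM final as the reducing agent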
MPTP block: permeability transition pore inhibition. AID 602449. isolated mouse mitochondria, Ca2+ swelling absorbance, 30 min. 360,000 tested, 1.4% active. inhibition, % at 10 µM;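 active = inhibition of 50% or more, scaled per plate between neutral and stimulator controls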;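 note: 0% = DMSO wells given calcium and 100% = 1 mM EGTA wells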
Lmaj promast: Leishmania major promastigote growth inhibition; AID 1063; Leishmania major promastigotes, resazurin fluorescence viability; 200,000 tested, 9% active; inhibition, % at 10 µM; in the data active = inhibition above about 50%;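 note: promastigotes grown with compound for 44 hours at 28 °C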
Lipid droplet: modulators of hepatic lipid droplet formation; AML12 mouse hepatocytes, oleate lipid droplets, BODIPY imaging; inhibition, % at 6.5 µM; 240,000 tested, 0.4% active; AID 1656;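 active = lipid droplet intensity inhibited by at least 50%, with more than 500 cells counted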
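Material: mouse AML12 hepatocyte cell line, fixed after treatment; Timing: compound with oleate, overnight; Technique: high-content imaging of BODIPY-stained droplets and DAPI nuclei; Probe or stimulus: oleate, 100 µM final; Dosing: compound at 6.5 µM only.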
Active calls of the source: *; . = no result given. Shown is part of a subset that was picked to be rich in hits.

SMILES | T cruzi repl | DTT redox prof | MPTP block | Lmaj promast | Lipid droplet
Cc1ccc(OCC(=O)OCC(=O)NC2CCS(=O)(=O)C2)cc1C (configuration not stated) | . | . | 0 | . | .
Cc1cc2nc(CCN(C(=S)NCC3CCCO3)C3CCCC3)[nH]c2cc1C (configuration not stated) | 25 | 0 | -1 | 23 | 17
COc1ccc(NC(=O)c2cc3c(=O)n(C)c4ccccc4c3n2C)cc1OC | 21 | -1 | 0 | 1 | .
COc1ccc(NC(=O)N2CCN(c3nc(-c4cccc(OC)c4)cs3)CC2)cc1 | -10 | 3 | 2 | 79* | -5
Cc1cc2c(N=NC(=O)C3CC3c3ccccc3)c(O)[nH]c2cc1Br (configuration not stated) | 28 | 0 | 11 | -12 | -7
COc1nccc(NCc2ccccc2)c1C#N | -12 | . | 0 | . | .
Cc1cccc2sc(NC(=O)c3ccc(NS(=O)(=O)c4cccs4)cc3)nc12 | -1 | 0 | 4 | 40 | 16
CC(C)(C)C(=O)Cn1ncc(Br)c(Br)c1=O | 61* | 0 | -2 | 56* | -3
O=C(COC(=O)Cc1n[nH]c(=O)c2ccccc12)Nc1ccc(Cl)cn1 | . | . | -1 | . | .
CC(C)(C)n1nnnc1C(c1cccs1)N(Cc1cccnc1)Cc1ccco1 (configuration not stated) | 48 | -4 | 0 | 79* | 2
CC(C)N(C(=O)CN1C(=O)NC(c2ccccc2)(c2ccccc2)C1=O)C(C)C | -15 | . | 1 | . | -27
COC(=O)CCCCCCCCCC[N+]1(C)CCCCC1 | -9 | 0 | 0 | 17 | -3
CCOc1ccccc1C(=O)Nc1ccccc1O | -48 | 1 | 2 | 71* | -2
COc1ccc(C(=O)/C(=C/O)N=Nc2ccc(F)cc2)cc1 | 4 | 0 | 1 | 61* | 14
O=S(=O)(c1ccc(N2CCN(c3ccc(F)cc3)CC2)cc1)N1CCCC1 | -19 | 1 | -1 | -3 | .
CN(Cc1ccccc1)C(=O)COC(=O)CCC(=O)c1ccc(F)cc1 | . | . | 2 | . | .
COc1cc2c(cc1OC)CN(C(=O)COc1ccc(C)c(C)c1)CC2 | 56* | 2 | 0 | 36 | 10
C=CCn1c(SCC(=O)Nc2ccc(C(=O)OCC)cc2)nnc1-c1sc(N)nc1C | -3 | 1 | -4 | 58* | 0
CCN(CC(=O)Nc1c(F)cccc1F)C(=O)CCCN1C(=O)c2cccc3cccc(c23)C1=O | . | . | -1 | . | .
Cc1ccc2c(c1)sc1nncn12 | . | . | 0 | . | .
COc1ccc(CN(C)Cc2cc(=O)n3ccsc3n2)c(OC)c1OC | -1 | -2 | -1 | -1 | 5
COc1ccccc1NCC(=O)N/N=C/c1c(O)ccc2ccccc12 | -5 | . | 1 | . | -20
CCc1ccc(C2=NN(C(C)=O)C(c3ccco3)C2)cc1 (configuration not stated) | 10 | 0 | -2 | 4 | 20
Cc1cc2[nH]c3c(c[n+](C)c4ccccc34)c2cc1C | 59* | 0 | -3 | 100* | -81
CCOc1cc(C(c2c(C)[nH][nH]c2=O)c2c(C)[nH][nH]c2=O)ccc1OCc1ccc([N+](=O)[O-])cc1 | 8 | 0 | -4 | 100* | -2
SMILES | T cruzi repl | DTT redox prof | MPTP block | Lmaj promast | Lipid droplet
CCc1nc2c(OCc3ccc(Cl)cc3Cl)cccn2c1N(C)C(=O)CC(C)C | . | . | -1 | . | .
O=C1OCCC1(c1ccccc1)c1ccccc1 | . | . | -2 | . | .
COC(=O)C1=CN(c2cccc(OCc3ccccc3)c2)C(N)=C(C#N)C1c1cccc(F)c1 (configuration not stated) | . | . | 0 | . | .
O=C(C1CCCN(Cc2ccncc2)C1)N1CCc2ccccc2C1 (configuration not stated) | 15 | -1 | 0 | 91* | .
C/C(Cn1nnc([N+](=O)[O-])n1)=N\NC(=O)c1ccccc1 | 50 | -4 | 1 | 84* | .
COc1ccc(N2C3=C(CC4=C2CC(C)(C)CC4=O)C(=O)CC(C)(C)C3)cc1 | 64* | 3 | -3 | 100* | .
CCCCOC(=O)c1ccc(NC(=O)CSC2=Nc3ccccc3C3CC=NN23)cc1 (configuration not stated) | 33 | 1 | 22 | 99* | 14
Cc1ccc(-n2c(C)cc(C(=O)CN3CCCCC3)c2C)cc1 | 26 | 0 | 0 | 86* | 21
